Screening data as filed in PubChem BioAssay.
A selection: hits, their analogues and other compounds. The true share with any hit is near 3.5%.
MrgX1 allo act – human MrgX1 positive allosteric modulation, primary screen | Q96LB2 | MrgX1-HEK293, Fluo-4 calcium flux, FDSS; active compounds read high | B-score at 10 µM | hit rate 0.63% among 310,000 | AID 588675;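 active = plate-corrected calcium response at least 3 library SD above typical, normal starting fluorescence, not activating the receptor alone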;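 note: compound read alongside a low EC10 to EC30 dose of BAM8-22 agonist; peak minus trough fluorescence over baseline measured at the second addition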
Target sequence (Q96LB2 whole entry, looked up): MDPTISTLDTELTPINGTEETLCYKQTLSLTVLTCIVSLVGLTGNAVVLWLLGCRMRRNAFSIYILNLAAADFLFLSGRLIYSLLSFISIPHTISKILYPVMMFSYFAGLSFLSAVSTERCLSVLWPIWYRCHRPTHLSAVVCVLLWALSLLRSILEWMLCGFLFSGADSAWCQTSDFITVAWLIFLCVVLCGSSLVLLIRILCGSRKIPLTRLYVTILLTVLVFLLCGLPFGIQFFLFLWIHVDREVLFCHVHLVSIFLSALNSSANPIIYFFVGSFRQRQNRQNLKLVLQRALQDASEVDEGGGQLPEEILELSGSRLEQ
RGS4 pot – RGS4 potentiation or activation. B-score at 10 µM. AID 463111. hit rate 0.92% among 310,000. HEK293 M3R/inducible RGS4, carbachol calcium flux Fluo4; active compounds read low;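 active = B-score of the integrated calcium signal more than 4 SD below the library mean, with starting fluorescence not abnormally high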;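 note: negative B-score means reduced calcium response which marks RGS4 activation or potentiation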
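Assay system: Inducible-RGS4 HEK293 cells carrying M3 receptor | Schedule: Compound preincubation 20 min at room temperature before agonist | Signal: Kinetic calcium fluorescence imaging with Fluo4-AM dye, 2 µM | Read-out basis: B score from integrated fluorescence ratio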
MrgX1 ag – activates human MrgX1 receptor signaling; MrgX1-HEK293 cells, Fluo-4 calcium fluorescence, agonist mode; active compounds read high; B-score at 10 µM; hit rate 0.44% among 310,000;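 active = calcium response B-score plate-corrected fluorescence ratio at least 3 library SD, with starting fluorescence B-score inside 5 SD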
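Test system: Stable human MrgX1 HEK293 cell line | Schedule: Overnight plating before 1 h dye loading | Read-out basis: Baseline-normalised fluorescence change ratio, B-scored | Detection: Kinetic calcium dye fluorescence, Fluo-4 NW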
RGS4 block – inhibitors of human RGS4; B-score at 10 µM; hit rate 0.45% among 310,000; HEK293 M3R/RGS4 inducible, Fluo-4 calcium flux; active compounds read high; triggered by carbachol at its EC20;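 active = B-score, a plate-corrected calcium signal, over three deviations above library mean, with baseline fluorescence within five deviations of library mean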;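 note: RGS4 expression induced by doxycycline in cells with stable M3 receptor; B-score is computed from the integrated fluorescence ratio over baseline after carbachol; higher B-score means a larger calcium signal and so more RGS4 inhibition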
Target sequence (P49798 whole entry, looked up): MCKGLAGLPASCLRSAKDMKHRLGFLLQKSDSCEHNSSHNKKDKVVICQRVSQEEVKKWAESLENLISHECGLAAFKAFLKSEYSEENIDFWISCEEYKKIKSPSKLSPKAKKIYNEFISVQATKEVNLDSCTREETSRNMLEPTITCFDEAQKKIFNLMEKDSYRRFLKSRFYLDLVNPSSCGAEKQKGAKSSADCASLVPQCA
MrgX1 antagonist – antagonists of human MrgX1 receptor; MRGX1-HEK293 calcium flux, Fluo-4, BAM8-22 antagonism; active compounds read low; hit rate 1.3% among 310,000; AID 588676; Q96LB2; B-score at 10 µM;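 active = calcium-response B-score plate-corrected more than 3 library SD below zero, starting fluorescence within 5 deviations, no agonist response on first addition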;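 note: peak minus trough fluorescence over baseline after final BAM8-22 challenge near maximal dose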
MrgX1 ant reconf – reconfirmed antagonist of human MrgX1 receptor signaling | hit rate 19% among 2,300 | shares compounds with MrgX1 antagonist | MrgX1-HEK293, BAM8-22 calcium flux, Fluo-4; active compounds read low | remaining BAM8-22 calcium response % of control (active compounds read low), % at 10 µM | AID 602420;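 active = remaining agonist calcium response no higher than 100% minus 3 SD of agonist-only control wells, with starting fluorescence near control levels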;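 note: agonist BAM8-22 given at a near maximal EC90 to ECmax level; peak minus minimum fluorescence divided by baseline after agonist addition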
HEK293 Ca flux – MrgX1 antagonist counter-screen hit in parental HEK293 cells; hit rate 2% among 4,000; shares compounds with MrgX1 antagonist; Fluo-4 calcium fluorescence, FDSS; fluorescence ratio F(max-min)/F0 at 10 µM;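 active = duplicate-averaged calcium fluorescence ratio at least three times the standard deviation of buffer wells, a nonspecific response in parental cells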
HEK293 Ca counter – MrgX1 allosteric activator counter-screen hit in parental HEK293 cells; shares compounds with MrgX1 antagonist; parental HEK293 calcium flux, Fluo-4 fluorescence ratio; active compounds read high; fluorescence ratio F(max-min)/F0 at 10 µM; hit rate 0.4% among 4,000;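 active = calcium fluorescence ratio, averaged over duplicates, at least 3 SD of the buffer-well ratio, meaning a nonspecific response in receptor-free cells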;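 note: untransfected parental HEK293 lacking MrgX1 used as counterscreen for MrgX1 allosteric activators; fluorescence change taken during the second addition on a kinetic imager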
HEK293 Ca cntr2 – activity in parental HEK293 cells lacking MrgX1 receptor. fluorescence ratio F(max-min)/F0 at 10 µM. AID 624115. Fluo-4 calcium fluorescence (FDSS); active compounds read high. shares compounds with MrgX1 antagonist. hit rate 8.7% among 4,000;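 active = calcium fluorescence ratio at least three times the spread of buffer wells, meaning a non-specific response in parental cells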
Starred values were filed as active, the others as inactive.

Results for CC(C)C[C@H](NC(=O)N1CCn2c1nc1ccccc12)C(=O)NC1CCCCC1 ?
MrgX1 allo act: inactive; RGS4 pot: inactive; MrgX1 ag: inactive; RGS4 block: inactive; MrgX1 antagonist: inactive

What do the screens show for `COc1ccc(C(=O)Nc2nc(-c3cccs3)cs2)cc1`?
MrgX1 allo act: inactive; RGS4 pot: inactive; MrgX1 ag: inactive; RGS4 block: inactive; MrgX1 antagonist: -7.65*; MrgX1 ant reconf: inactive; HEK293 Ca flux: inactive; HEK293 Ca counter: inactive; HEK293 Ca cntr2: inactive

Results for O=C1CC(N2CCSCC2)C(=O)N1c1cccc(Br)c1 (configuration not stated) ?
MrgX1 allo act: inactive; RGS4 pot: inactive; MrgX1 ag: inactive; RGS4 block: inactive; MrgX1 antagonist: -9.1*; MrgX1 ant reconf: inactive; HEK293 Ca flux: inactive; HEK293 Ca counter: inactive; HEK293 Ca cntr2: inactive

What do the screens show for `Cc1ccc(C(C)C)c(OCC(=O)N2CCOCC2)c1`?
MrgX1 allo act: inactive; RGS4 pot: inactive; MrgX1 ag: inactive; RGS4 block: inactive; MrgX1 antagonist: -5.99*; MrgX1 ant reconf: inactive; HEK293 Ca flux: inactive; HEK293 Ca counter: inactive; HEK293 Ca cntr2: inactive

How did CCCCn1c(N)c(N(CCOC)C(=O)c2ccc3c(c2)C(=O)N(c2ccccc2C)C3=O)c(=O)[nH]c1=O do in these assays?
MrgX1 allo act: inactive; RGS4 pot: inactive; MrgX1 ag: inactive; RGS4 block: inactive; MrgX1 antagonist: inactive

How did CSc1nnc(NC(=O)c2nc(S(=O)(=O)Cc3ccccc3)ncc2Cl)s1 do in these assays?
MrgX1 allo act: inactive; RGS4 pot: inactive; MrgX1 ag: inactive; RGS4 block: inactive; MrgX1 antagonist: -4.74*; MrgX1 ant reconf: 71.1%*; HEK293 Ca flux: inactive; HEK293 Ca counter: inactive; HEK293 Ca cntr2: inactive

How did C=CCN1C(=O)c2cccc3c(Br)ccc(c23)C1=O do in these assays?
MrgX1 allo act: inactive; RGS4 pot: inactive; MrgX1 ag: inactive; RGS4 block: inactive; MrgX1 antagonist: -7.62*; MrgX1 ant reconf: inactive; HEK293 Ca flux: inactive; HEK293 Ca counter: inactive; HEK293 Ca cntr2: inactive

Results for C=CC[N+]1(CC#CCOC(c2ccccc2)c2ccccc2)CCOCC1 ?
MrgX1 allo act: inactive; RGS4 pot: inactive; MrgX1 ag: inactive; RGS4 block: inactive; MrgX1 antagonist: inactive

What do the screens show for `O=C(c1cc(COc2ccc(F)cc2Cl)on1)N1CCN(c2cnccn2)CC1`?
MrgX1 allo act: inactive; RGS4 pot: inactive; MrgX1 ag: inactive; RGS4 block: inactive; MrgX1 antagonist: inactive

Results for COc1ccc(CC(=O)Nc2cc(=O)n(C)c(=O)n2C)cc1 ?
MrgX1 allo act: inactive; RGS4 pot: inactive; MrgX1 ag: inactive; RGS4 block: inactive; MrgX1 antagonist: -7.66*; MrgX1 ant reconf: inactive; HEK293 Ca flux: inactive; HEK293 Ca counter: inactive; HEK293 Ca cntr2: inactive

How did O=C(NC(=S)N1CCN(c2ccc([N+](=O)[O-])cc2)CC1)c1ccccc1F do in these assays?
MrgX1 allo act: inactive; RGS4 pot: inactive; MrgX1 ag: inactive; RGS4 block: inactive; MrgX1 antagonist: inactive

How did CCCn1c(N2CCN(C(=O)N3CCCCC3)CC2)nc2ccccc21 do in these assays?
MrgX1 allo act: inactive; RGS4 pot: inactive; MrgX1 ag: inactive; RGS4 block: inactive; MrgX1 antagonist: -6.16*; MrgX1 ant reconf: inactive; HEK293 Ca flux: inactive; HEK293 Ca counter: inactive; HEK293 Ca cntr2: inactive

Results for O=S(=O)(NCCN1CCCC1)c1ccc(Cl)cc1 ?
MrgX1 allo act: inactive; RGS4 pot: inactive; MrgX1 ag: inactive; RGS4 block: inactive; MrgX1 antagonist: -4.76*; MrgX1 ant reconf: inactive; HEK293 Ca flux: inactive; HEK293 Ca counter: inactive; HEK293 Ca cntr2: inactive

How did Cc1ccc(N(CC(=O)NC2CCCCC2)C(=O)CNC(=O)c2ccco2)c(C)c1 do in these assays?
MrgX1 allo act: inactive; RGS4 pot: inactive; MrgX1 ag: inactive; RGS4 block: inactive; MrgX1 antagonist: inactive

How did CCN1C(=NCCN2CCOCC2)N[C@@H](c2ccccc2)C(C(=O)OC)=C1C do in these assays?
MrgX1 allo act: inactive; RGS4 pot: inactive; MrgX1 ag: inactive; RGS4 block: inactive; MrgX1 antagonist: inactive

How did O=C(c1cnc2n(c1=O)CCS2)N1CCc2ccccc21 do in these assays?
MrgX1 allo act: inactive; RGS4 pot: inactive; MrgX1 ag: inactive; RGS4 block: inactive; MrgX1 antagonist: inactive

How did COc1ccc(-c2cc(C(=O)Nc3ccc(F)cc3F)no2)cc1 do in these assays?
MrgX1 allo act: inactive; RGS4 pot: inactive; MrgX1 ag: inactive; RGS4 block: inactive; MrgX1 antagonist: inactive

What do the screens show for `CC1(c2ccccc2)NC(=O)N(CC(=O)Nc2nnc(C3CC3)s2)C1=O` (configuration not stated)?
MrgX1 allo act: inactive; RGS4 pot: inactive; MrgX1 ag: inactive; RGS4 block: inactive; MrgX1 antagonist: inactive

What do the screens show for `O=C(O)C(Cc1ccccc1)n1cccc1` (configuration not stated)?
MrgX1 allo act: inactive; RGS4 pot: inactive; MrgX1 ag: inactive; RGS4 block: inactive; MrgX1 antagonist: inactive

What do the screens show for `COCCn1ccc(O)c(Cc2ccccc2)c1=O`?
MrgX1 allo act: inactive; RGS4 pot: inactive; MrgX1 ag: inactive; RGS4 block: inactive; MrgX1 antagonist: inactive

What do the screens show for `Cc1ccc(-c2c[n+](CC(=O)OCc3ccccc3)c3n2CCC3)cc1`?
MrgX1 allo act: inactive; RGS4 pot: inactive; MrgX1 ag: inactive; RGS4 block: inactive; MrgX1 antagonist: inactive
